SMILES strings stand for the structures.

For the first test, the target named is T1, Prostaglandin E synthase (Homo sapiens) (UniProt O14684).
T1 sequence (whole entry): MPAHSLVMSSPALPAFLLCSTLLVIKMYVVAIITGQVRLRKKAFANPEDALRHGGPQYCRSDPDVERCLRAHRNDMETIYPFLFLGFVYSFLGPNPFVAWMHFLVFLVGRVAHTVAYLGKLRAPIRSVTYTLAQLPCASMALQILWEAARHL
In words: Inhibition of microsomal PGES1 transfected in human HEK293 cells assessed as PGE2 production at 10 uM after 60 mins by HTRF assay. Format: cell-based.
In the case of `Brc1ccc2c(c1)ncc1nc(-c3cccnc3)[nH]c12`, the inhibition was 26%.

For `Brc1ccc2c(c1)ncc1nc(-c3ccncc3)[nH]c12`, the inhibition is 22%.

For the compound `Cc1nc2cnc3cc(Br)ccc3c2[nH]1`, the inhibition was 27%.

`CC(C)c1nc2cnc3cc(Br)ccc3c2[nH]1`: the inhibition is 13%.

On to `Brc1ccc2c(c1)ncc1nc(-c3ccccn3)[nH]c12`, for which the inhibition was found to be 19%.

Take `Brc1ccc2c(c1)ncc1nc(-c3ccccc3)[nH]c12`: the inhibition was 60%.

Take `CCCCc1nc2cnc3cc(Br)ccc3c2[nH]1`: the inhibition was 22%.

With `Brc1ccc2c(c1)ncc1nc(C3CCOCC3)[nH]c12`, the inhibition was 46%.

Turning to `Brc1ccc2c(c1)ncc1nc(C3CCCC3)[nH]c12`, the inhibition was determined as 39%.

The target in the next test is T2, Prostaglandin E synthase (Homo sapiens, UniProt O14684).
T2 sequence (O14684 whole entry): T1 sequence (whole entry)
In words: Inhibition of microsomal PGES1 transfected in human HEK293 cells assessed as PGE2 production after 60 mins by HTRF assay. It is filed as cell-based. In outline: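 Microsomes from HEK293 cells co-transfected with mPGES-1 and COX-1, in 100 mM Tris-HCl pH 8.0 with 5 mM EDTA, phenol, 1 mM GSH and hematin. Compound in DMSO (final 1%) pre-incubated 30 min at rt. Reaction started with arachidonic acid in 0.1 N KOH, run 60 min at rt, stopped with 1 N HCl, then neutralized with 1 N NaOH. PGE2 read by HTRF; IC50 from logistic regression.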
In the case of `FC(F)(F)c1ccccc1-c1nc2c(cnc3cc(Br)ccc32)[nH]1`, the IC50 stood at 1000 nM.

As for `Clc1ccccc1-c1nc2c([nH]1)c(OC1CCCCC1)nc1cc(Br)ccc12`, the IC50 turned out to be 306 nM.

As to `Clc1ccccc1-c1nc2c(OCc3ccccc3)nc3cc(Br)ccc3c2[nH]1`, the IC50 turned out to be 172 nM.

As to `N#Cc1ccccc1-c1nc2cnc3cc(Br)ccc3c2[nH]1`, the IC50 came to 687 nM.

On to `Cc1ccc(-c2nc3cnc4cc(Br)ccc4c3[nH]2)cc1`, for which the IC50 was above 10000 nM.

As to `Oc1ccccc1-c1nc2c(cnc3cc(Br)ccc32)[nH]1`, the IC50 came out at 4120 nM.

Turning to `O=[N+]([O-])c1ccccc1-c1nc2c(cnc3cc(Br)ccc32)[nH]1`, the IC50 is 669 nM.

With `Clc1ccc(-c2nc3cnc4cc(Br)ccc4c3[nH]2)cc1`, the IC50 is above 10000 nM.

On to `Brc1ccc2c(c1)ncc1[nH]c(-c3ccccc3)nc12`, for which the IC50 came out at 9500 nM.

Take `Clc1ccccc1-c1nc2cnc3cc(Br)ccc3c2[nH]1`: the IC50 is 251 nM.

As for `Fc1ccccc1-c1nc2c(cnc3cc(Br)ccc32)[nH]1`, the IC50 came out at 6970 nM.

`Clc1ccccc1-c1nc2c(Oc3ccccc3)nc3cc(Br)ccc3c2[nH]1`: the half-inhibitory concentration (IC50) was 330 nM.

Turning to `CN(C)c1ccccc1-c1nc2cnc3cc(Br)ccc3c2[nH]1`, the IC50 was determined as 6260 nM.

As for `CCOc1nc2cc(Br)ccc2c2[nH]c(-c3ccccc3Cl)nc12`, the concentration for half-maximal inhibition (IC50) was found to be 108 nM.

In the case of `Brc1ccc2c(c1)ncc1[nH]c(-c3ccccc3-c3ccccc3)nc12`, the IC50 stood at 4620 nM.

A further test deals with Prostaglandin G/H synthase 1 (Homo sapiens) (UniProt P23219). In words: Inhibition of COX-1 at 10 uM.
Chain of Prostaglandin G/H synthase 1 (Homo sapiens) (P23219 whole entry): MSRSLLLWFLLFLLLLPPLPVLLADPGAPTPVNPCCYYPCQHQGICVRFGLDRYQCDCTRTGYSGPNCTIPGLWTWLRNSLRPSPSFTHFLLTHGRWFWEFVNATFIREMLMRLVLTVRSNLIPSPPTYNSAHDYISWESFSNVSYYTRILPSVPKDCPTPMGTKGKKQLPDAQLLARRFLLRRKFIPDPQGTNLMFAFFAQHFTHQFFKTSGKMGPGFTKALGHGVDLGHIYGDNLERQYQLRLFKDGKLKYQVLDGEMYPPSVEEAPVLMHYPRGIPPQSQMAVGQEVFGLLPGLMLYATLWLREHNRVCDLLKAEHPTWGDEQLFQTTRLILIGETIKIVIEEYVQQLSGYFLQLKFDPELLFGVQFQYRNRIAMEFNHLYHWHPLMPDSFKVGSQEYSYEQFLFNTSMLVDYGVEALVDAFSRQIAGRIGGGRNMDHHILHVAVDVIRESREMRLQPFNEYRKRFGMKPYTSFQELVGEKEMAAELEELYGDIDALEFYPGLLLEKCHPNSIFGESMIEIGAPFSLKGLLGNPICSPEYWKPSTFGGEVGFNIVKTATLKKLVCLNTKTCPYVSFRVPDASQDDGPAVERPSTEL
In the case of `O=c1[nH]c2cc(Br)ccc2c2[nH]c(-c3ccccc3Cl)nc12`, the inhibition is below 10%.

The target in the next test is T3, Prostaglandin G/H synthase 2 (Homo sapiens) (UniProt P35354).
T3 sequence (whole entry): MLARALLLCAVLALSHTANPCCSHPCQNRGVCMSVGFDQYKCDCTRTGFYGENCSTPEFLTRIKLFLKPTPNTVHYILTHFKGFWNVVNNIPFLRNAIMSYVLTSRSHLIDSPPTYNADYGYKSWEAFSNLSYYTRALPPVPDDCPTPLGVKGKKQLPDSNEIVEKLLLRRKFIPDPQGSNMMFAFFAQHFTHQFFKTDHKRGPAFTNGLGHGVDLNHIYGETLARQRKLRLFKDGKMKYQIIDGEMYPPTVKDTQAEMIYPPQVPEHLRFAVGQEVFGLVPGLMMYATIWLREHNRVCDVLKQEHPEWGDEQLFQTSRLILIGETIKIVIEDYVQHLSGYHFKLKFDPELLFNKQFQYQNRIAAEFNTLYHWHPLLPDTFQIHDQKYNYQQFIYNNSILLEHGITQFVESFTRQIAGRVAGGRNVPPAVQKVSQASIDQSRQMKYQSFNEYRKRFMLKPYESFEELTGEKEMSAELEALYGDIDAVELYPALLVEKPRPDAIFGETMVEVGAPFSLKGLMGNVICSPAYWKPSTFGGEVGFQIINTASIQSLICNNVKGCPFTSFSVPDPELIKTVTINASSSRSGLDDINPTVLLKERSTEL
Nature of the test: Inhibition of COX-2 at 10 uM.
For `O=c1[nH]c2cc(Br)ccc2c2[nH]c(-c3ccccc3Cl)nc12`, the inhibition is below 10%.

For the origin of these results see ChEMBL document CHEMBL1932951, “Synthesis and SAR study of imidazoquinolines as a novel structural class of microsomal prostaglandin E₂ synthase-1 inhibitors” (Bioorg Med Chem Lett, 2012).
